# pEC50, pIC50, pKi: −log10 of the molar value. Calls of active or inactive are those of the source. The rule behind the calls is not given here.
# System: U-937
# Test: Cytotoxicity against human U937 cells assessed as decrease in cell viability at 0.6 to 40 uM after 48 hrs by MTT assay
# Format: functional, cell-based
# Outline: (§1)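 U251MG (EMEM, 10% FBS) or U937 (RPMI 1640, 10% FBS) cells plated at 4x10³/well for 24h, then exposed to compounds (0–40 µM) for 48 h at 37°C. MTT reduction, formazan read at 595 nm. Viability as % of untreated control. Five independent experiments in triplicate, mean ± SD, ANOVA with Bonferroni.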
row,Compound,Activity
1,O=C(NC1CCCCCC1)c1c(-c2ccccc2)ccn(Cc2ccc(F)cc2)c1=O,Active
2,Cc1ccnc(OCc2ccc(F)cc2)c1C(=O)NC1CCCCCC1,Active
3,Cc1c(-c2ccccc2)cn(Cc2ccc(F)cc2)c(=O)c1C(=O)NC1CCCCCC1,Active
4,COc1ccc(-c2cc(C(=O)NC3CCCCCC3)c(=O)n(Cc3ccc(F)cc3)c2)cc1,Active

# Biological target: T1, Cannabinoid receptor 1 (Homo sapiens, UniProt P21554)
# T1 sequence (P21554 whole entry): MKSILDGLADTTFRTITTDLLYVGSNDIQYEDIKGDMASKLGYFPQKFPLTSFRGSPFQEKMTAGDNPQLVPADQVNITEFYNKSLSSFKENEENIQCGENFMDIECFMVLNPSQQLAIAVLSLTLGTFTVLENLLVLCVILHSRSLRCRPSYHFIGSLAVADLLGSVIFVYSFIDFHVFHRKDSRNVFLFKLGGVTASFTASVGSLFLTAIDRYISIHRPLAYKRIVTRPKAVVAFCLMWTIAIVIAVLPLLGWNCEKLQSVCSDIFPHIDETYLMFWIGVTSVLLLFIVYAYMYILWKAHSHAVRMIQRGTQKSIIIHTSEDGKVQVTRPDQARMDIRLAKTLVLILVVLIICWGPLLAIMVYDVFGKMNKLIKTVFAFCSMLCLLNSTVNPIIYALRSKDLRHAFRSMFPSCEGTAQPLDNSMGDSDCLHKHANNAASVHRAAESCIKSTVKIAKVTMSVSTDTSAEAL
# Test: Agonist activity at human CB1 receptor expressed in CHO cell membranes after 90 mins by [35S]GTPgammaS binding assay
# Format: functional, cell-based
row,Compound,pEC50
1,Cc1ccnc(OCc2ccc(F)cc2)c1C(=O)NC1CCCCCC1,6.64
2,Cc1c(-c2ccccc2)cn(Cc2ccc(F)cc2)c(=O)c1C(=O)NC1CCCCCC1,6.63

# Biological target: T2, Cannabinoid receptor 2 (Homo sapiens, UniProt P34972)
# T2 sequence (P34972 whole entry): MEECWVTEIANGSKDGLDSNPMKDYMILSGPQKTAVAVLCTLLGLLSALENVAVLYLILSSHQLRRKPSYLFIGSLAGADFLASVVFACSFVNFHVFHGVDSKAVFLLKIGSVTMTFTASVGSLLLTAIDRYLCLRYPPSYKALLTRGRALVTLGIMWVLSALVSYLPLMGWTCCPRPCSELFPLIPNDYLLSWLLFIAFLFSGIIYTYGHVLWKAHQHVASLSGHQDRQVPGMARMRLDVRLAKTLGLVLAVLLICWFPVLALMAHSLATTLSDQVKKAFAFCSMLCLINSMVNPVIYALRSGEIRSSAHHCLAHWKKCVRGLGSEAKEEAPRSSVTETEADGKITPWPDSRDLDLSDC
# Test: Agonist activity at human CB2 receptor expressed in CHO cell membranes after 90 mins by [35S]GTPgammaS binding assay
# Format: functional
# Outline: (§2)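 Membranes (5 µg) of hCB2-expressing cells in 50 mM Tris-HCl, 3 mM MgCl₂, 0.2 mM EDTA, 100 mM NaCl, 0.5% fatty acid-free BSA, pH 7.4, with 10 µM GDP and 0.1 nM [³⁵S]GTPγS. Kept on ice, started by vehicle or compound, 90 min at 30 °C. Nonspecific binding with 10 µM GTPγS. Filtered on GF/B, radioactivity counted. At least three experiments in triplicate, mean ± SD.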
row,Compound,pEC50
1,O=C(NC1CCCCCC1)c1c(-c2ccccc2)ccn(Cc2ccc(F)cc2)c1=O,6.30
2,O=C(NC1CCCCCC1)c1c(-c2ccccc2)c(Br)cn(Cc2ccc(F)cc2)c1=O,6.50
3,Cc1ccnc(OCc2ccc(F)cc2)c1C(=O)NC1CCCCCC1,7.51
4,Cc1c(-c2ccccc2)cn(Cc2ccc(F)cc2)c(=O)c1C(=O)NC1CCCCCC1,7.92

# Biological target: T3, Monoglyceride lipase (Homo sapiens, UniProt Q99685)
# T3 sequence (Q99685 whole entry): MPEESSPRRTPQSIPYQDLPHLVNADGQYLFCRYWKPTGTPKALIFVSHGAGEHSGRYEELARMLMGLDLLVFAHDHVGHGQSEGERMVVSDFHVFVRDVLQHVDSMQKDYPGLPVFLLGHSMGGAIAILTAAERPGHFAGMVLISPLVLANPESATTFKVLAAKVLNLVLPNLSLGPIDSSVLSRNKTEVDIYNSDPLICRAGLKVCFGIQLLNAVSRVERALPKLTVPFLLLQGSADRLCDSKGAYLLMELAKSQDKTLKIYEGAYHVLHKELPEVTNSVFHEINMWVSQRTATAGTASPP
# Test: Inhibition of MAGL in human U937 cells using 2-OG containing […] as substrate preincubated for 30 mins followed by substrate addition and measured after 15 mins by liquid scintillation spectroscopic method
# Format: cell-based
# Outline: (§3)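 U937 cell homogenate (100 µg) in 10 mM Tris-HCl, 1 mM EDTA, pH 8, 0.1% fatty acid-free BSA. Compound at 10 µM screening concentration, 30 min at 37 °C. FAAH: 100 nM AEA with 1 nM [³H]AEA tracer. MAGL: 1 µM 2-OG with 1 nM tritiated tracer. Both 15 min at 37 °C, stopped with CHCl₃:MeOH (1:1), aqueous phase counted.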
row,Compound,pIC50
1,O=C(NC1CCCCCC1)c1c(-c2ccccc2)ccn(Cc2ccc(F)cc2)c1=O,< 5.00
2,O=C(NC1CCCCCC1)c1c(-c2ccccc2)c(Br)cn(Cc2ccc(F)cc2)c1=O,< 5.00
3,Cc1ccnc(OCc2ccc(F)cc2)c1C(=O)NC1CCCCCC1,< 5.00
4,Cc1c(-c2ccccc2)cn(Cc2ccc(F)cc2)c(=O)c1C(=O)NC1CCCCCC1,< 5.00

# Biological target: T2, Cannabinoid receptor 2
# Test: Agonist activity at human CB2 receptor expressed in CHO cell membranes after 90 mins by [35S]GTPgammaS binding assay relative to control
# Format: functional
# Outline: as §2
row,Compound,Emax [%]
1,O=C(NC1CCCCCC1)c1c(-c2ccccc2)ccn(Cc2ccc(F)cc2)c1=O,134
2,O=C(NC1CCCCCC1)c1c(-c2ccccc2)c(Br)cn(Cc2ccc(F)cc2)c1=O,176
3,Cc1ccnc(OCc2ccc(F)cc2)c1C(=O)NC1CCCCCC1,127
4,Cc1c(-c2ccccc2)cn(Cc2ccc(F)cc2)c(=O)c1C(=O)NC1CCCCCC1,39

# Biological target: T4, Monoacylglycerol lipase ABHD6 (Homo sapiens, UniProt Q9BV23)
# T4 sequence (Q9BV23 whole entry): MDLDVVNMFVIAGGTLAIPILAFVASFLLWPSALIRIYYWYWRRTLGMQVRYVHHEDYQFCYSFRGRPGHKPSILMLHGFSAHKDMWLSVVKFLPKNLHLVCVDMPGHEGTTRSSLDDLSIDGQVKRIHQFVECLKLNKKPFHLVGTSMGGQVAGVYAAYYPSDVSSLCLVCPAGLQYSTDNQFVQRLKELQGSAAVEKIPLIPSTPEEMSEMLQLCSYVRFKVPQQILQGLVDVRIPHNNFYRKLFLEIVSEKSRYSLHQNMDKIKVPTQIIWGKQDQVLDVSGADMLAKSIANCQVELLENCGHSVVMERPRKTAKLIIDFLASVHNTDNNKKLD
# Test: Inhibition of human ABHD6 expressed in HEK293 cells using 2-OG as substrate preincubated for 30 mins followed by substrate addition and measured after 5 mins by liquid scintillation spectroscopic method
# Format: cell-based
# Outline: (§4)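 Homogenate (40 µg) of HEK293 cells stably transfected with hABHD6 or hABHD12, compound preincubated 30 min at 37 °C in […], 0.1% BSA, pH 7.6. DMSO vehicle; WWL70 10 µM or THL 20 µM as positive controls. 10 µM 2-OG added for 5 min at 37 °C, stopped with CHCl₃:MeOH. Aqueous phase counted; no-enzyme blanks and non-transfected HEK293 hydrolysis subtracted.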
row,Compound,pIC50
1,O=C(NC1CCCCCC1)c1c(-c2ccccc2)ccn(Cc2ccc(F)cc2)c1=O,< 5.00
2,O=C(NC1CCCCCC1)c1c(-c2ccccc2)c(Br)cn(Cc2ccc(F)cc2)c1=O,5.52
3,Cc1ccnc(OCc2ccc(F)cc2)c1C(=O)NC1CCCCCC1,< 5.00
4,Cc1c(-c2ccccc2)cn(Cc2ccc(F)cc2)c(=O)c1C(=O)NC1CCCCCC1,< 5.00

# System: U-251
# Test: Cytotoxicity against human U251MG cells assessed as decrease in cell viability at 0.6 to 40 uM after 48 hrs by MTT assay
# Format: functional, cell-based
# Outline: as §1
row,Compound,Activity
1,O=C(NC1CCCCCC1)c1c(-c2ccccc2)ccn(Cc2ccc(F)cc2)c1=O,inactive
2,Cc1ccnc(OCc2ccc(F)cc2)c1C(=O)NC1CCCCCC1,inactive
3,Cc1c(-c2ccccc2)cn(Cc2ccc(F)cc2)c(=O)c1C(=O)NC1CCCCCC1,inactive
4,COc1ccc(-c2cc(C(=O)NC3CCCCCC3)c(=O)n(Cc3ccc(F)cc3)c2)cc1,inactive

# Biological target: T5, Lysophosphatidylserine lipase ABHD12 (Homo sapiens, UniProt Q8N2K0)
# T5 sequence (Q8N2K0 whole entry): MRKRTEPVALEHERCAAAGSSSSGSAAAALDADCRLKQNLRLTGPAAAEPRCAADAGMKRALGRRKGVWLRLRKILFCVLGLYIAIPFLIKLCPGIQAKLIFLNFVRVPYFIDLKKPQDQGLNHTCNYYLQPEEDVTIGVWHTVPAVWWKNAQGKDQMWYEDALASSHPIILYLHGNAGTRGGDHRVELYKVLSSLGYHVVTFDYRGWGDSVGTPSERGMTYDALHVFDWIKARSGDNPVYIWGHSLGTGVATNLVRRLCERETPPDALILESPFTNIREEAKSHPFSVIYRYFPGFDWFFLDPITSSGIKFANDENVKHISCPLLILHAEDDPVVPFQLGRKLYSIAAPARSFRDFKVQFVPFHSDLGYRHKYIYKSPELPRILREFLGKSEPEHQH
# Test: Inhibition of human ABHD12 expressed in HEK293 cells using 2-OG as substrate preincubated for 30 mins followed by substrate addition and measured after 5 mins by liquid scintillation spectroscopic method
# Format: cell-based
# Outline: as §4
row,Compound,pIC50
1,O=C(NC1CCCCCC1)c1c(-c2ccccc2)ccn(Cc2ccc(F)cc2)c1=O,< 5.00
2,O=C(NC1CCCCCC1)c1c(-c2ccccc2)c(Br)cn(Cc2ccc(F)cc2)c1=O,< 5.00
3,Cc1ccnc(OCc2ccc(F)cc2)c1C(=O)NC1CCCCCC1,< 5.00
4,Cc1c(-c2ccccc2)cn(Cc2ccc(F)cc2)c(=O)c1C(=O)NC1CCCCCC1,5.60

# System: U-937
# Test: Inhibition of [ethanolamine-1-3H]AEA/unlabeled AEA uptake in human U937 cells preincubated for 15 mins followed by [ethanolamine-1-3H]AEA/unlabeled AEA addition and measured after 15 mins by scintillation counting method
# Format: functional, cell-based
# Outline: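 Intact U937 cells (0.5x10⁶ per sample) in RPMI, preincubated with compound for 15 min at 37 °C. Then 1 nM [ethanolamine-1-³H]AEA plus unlabeled AEA (final 100 nM) added for 15 min. Stopped by rapid filtration and ice-cold PBS/1% BSA washes, radioactivity counted. At least three experiments in triplicate, mean ± SD.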
row,Compound,pIC50
1,O=C(NC1CCCCCC1)c1c(-c2ccccc2)ccn(Cc2ccc(F)cc2)c1=O,< 5.00
2,O=C(NC1CCCCCC1)c1c(-c2ccccc2)c(Br)cn(Cc2ccc(F)cc2)c1=O,< 5.00
3,Cc1ccnc(OCc2ccc(F)cc2)c1C(=O)NC1CCCCCC1,6.24

# Biological target: T2, Cannabinoid receptor 2
# Test: Displacement of [3H]-CP55940 from human CB2 receptor expressed in CHO cell membranes after 90 mins
# Outline: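 Membranes expressing hCB1 or hCB2 (stably transfected CHO) in 50 mM Tris-HCl, 2.5 mM EDTA, 5 mM MgCl₂, 0.5% fatty acid-free BSA, pH 7.4. Nonspecific binding with 10 µM […]. GF/B filtration, radioactivity counted, Ki derived. Mean ± SD, at least 3 experiments in triplicate.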
row,Compound,pKi
1,O=C(NC1CCCCCC1)c1c(-c2ccccc2)ccn(Cc2ccc(F)cc2)c1=O,6.73
2,O=C(NC1CCCCCC1)c1c(-c2ccccc2)c(Br)cn(Cc2ccc(F)cc2)c1=O,6.36
3,Cc1ccnc(OCc2ccc(F)cc2)c1C(=O)NC1CCCCCC1,7.33
4,Cc1c(-c2ccccc2)cn(Cc2ccc(F)cc2)c(=O)c1C(=O)NC1CCCCCC1,8.16

# Species: Homo sapiens
# Test: Selectivity ratio of Ki for human CB1 receptor to Ki for human CB2 receptor
# Outline: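 Membranes expressing hCB1 or hCB2 (stably transfected CHO) in 50 mM Tris-HCl, 2.5 mM EDTA, 5 mM MgCl₂, 0.5% fatty acid-free BSA, pH 7.4. Incubated with compound and 0.5 nM [³H]CP55,940 for 90 min at 30 °C. Nonspecific binding with 10 µM […]. GF/B filtration, radioactivity counted, Ki derived. Mean ± SD, at least 3 experiments in triplicate.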
row,Compound,Ratio Ki
1,O=C(NC1CCCCCC1)c1c(-c2ccccc2)ccn(Cc2ccc(F)cc2)c1=O,2 to 54
2,O=C(NC1CCCCCC1)c1c(-c2ccccc2)c(Br)cn(Cc2ccc(F)cc2)c1=O,2 to 54
3,Cc1ccnc(OCc2ccc(F)cc2)c1C(=O)NC1CCCCCC1,2 to 54
4,Cc1c(-c2ccccc2)cn(Cc2ccc(F)cc2)c(=O)c1C(=O)NC1CCCCCC1,2 to 54

# Biological target: T1, Cannabinoid receptor 1
# Test: Displacement of [3H]-CP55940 from human CB1 receptor expressed in CHO cell membranes after 90 mins
row,Compound,pKi
1,O=C(NC1CCCCCC1)c1c(-c2ccccc2)ccn(Cc2ccc(F)cc2)c1=O,< 5.00
2,O=C(NC1CCCCCC1)c1c(-c2ccccc2)c(Br)cn(Cc2ccc(F)cc2)c1=O,< 5.00
3,Cc1ccnc(OCc2ccc(F)cc2)c1C(=O)NC1CCCCCC1,6.88
4,Cc1c(-c2ccccc2)cn(Cc2ccc(F)cc2)c(=O)c1C(=O)NC1CCCCCC1,7.64

# Biological target: T6, Fatty-acid amide hydrolase 1 (Homo sapiens, UniProt O00519)
# T6 sequence (O00519 whole entry): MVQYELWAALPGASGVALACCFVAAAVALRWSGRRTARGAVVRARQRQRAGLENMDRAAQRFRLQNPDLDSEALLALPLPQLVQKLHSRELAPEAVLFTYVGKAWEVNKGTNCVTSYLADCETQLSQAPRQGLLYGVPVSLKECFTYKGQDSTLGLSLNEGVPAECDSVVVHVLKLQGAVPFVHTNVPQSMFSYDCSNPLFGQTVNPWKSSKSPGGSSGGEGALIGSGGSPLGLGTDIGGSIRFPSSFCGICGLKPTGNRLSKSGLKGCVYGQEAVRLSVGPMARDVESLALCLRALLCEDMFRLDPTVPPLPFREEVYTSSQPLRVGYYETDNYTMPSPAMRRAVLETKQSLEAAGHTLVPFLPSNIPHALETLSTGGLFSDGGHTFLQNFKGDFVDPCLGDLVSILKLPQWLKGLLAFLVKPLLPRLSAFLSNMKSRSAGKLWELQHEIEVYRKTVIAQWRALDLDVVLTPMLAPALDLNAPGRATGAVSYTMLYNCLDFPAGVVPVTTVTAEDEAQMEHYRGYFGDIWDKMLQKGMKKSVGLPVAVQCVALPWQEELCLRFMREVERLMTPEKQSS
# Test: Inhibition of FAAH in human U937 cells using AEA containing [ethanolamine-1-3H]AEA as substrate preincubated for 30 mins followed by substrate addition and measured after 15 mins by liquid scintillation spectroscopic method
# Format: cell-based
# Outline: as §3
row,Compound,pIC50
1,O=C(NC1CCCCCC1)c1c(-c2ccccc2)ccn(Cc2ccc(F)cc2)c1=O,< 5.00
2,O=C(NC1CCCCCC1)c1c(-c2ccccc2)c(Br)cn(Cc2ccc(F)cc2)c1=O,< 5.00
3,Cc1ccnc(OCc2ccc(F)cc2)c1C(=O)NC1CCCCCC1,< 5.00
4,Cc1c(-c2ccccc2)cn(Cc2ccc(F)cc2)c(=O)c1C(=O)NC1CCCCCC1,7.15
